Screening data as filed in PubChem.
A selection: hits, their analogues and other compounds. The true share with any hit is near 1.9%.
NPY-Y2 PAM-ag: NPY-Y2 potentiators or agonists, primary screen, cell-based; Neuropeptide Y receptor type 2 (Homo sapiens), P49146; activation, % at 3.6 µM; cells expressing NPY-Y2, potentiator/agonist read-out; 0.45% of 220,000 active; in the data active means activation above about 27%;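 further: cells stimulated with NPY near EC25 plus isoproterenol at EC100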
Target sequence (P49146 whole entry, looked up): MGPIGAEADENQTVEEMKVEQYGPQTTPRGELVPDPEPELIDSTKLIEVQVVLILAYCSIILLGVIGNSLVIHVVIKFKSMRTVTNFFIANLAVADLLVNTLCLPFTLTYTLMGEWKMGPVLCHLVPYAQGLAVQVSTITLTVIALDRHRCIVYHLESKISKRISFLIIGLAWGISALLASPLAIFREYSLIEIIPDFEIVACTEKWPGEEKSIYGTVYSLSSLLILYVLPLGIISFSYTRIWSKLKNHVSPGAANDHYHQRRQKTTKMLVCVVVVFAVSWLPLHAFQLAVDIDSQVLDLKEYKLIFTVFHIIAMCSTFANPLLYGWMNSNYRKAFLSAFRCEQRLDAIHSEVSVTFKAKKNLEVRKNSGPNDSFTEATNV
NPY-Y1 antag: NPY-Y1 receptor antagonists, primary screen, cell-based; Neuropeptide Y receptor type 1 (Homo sapiens), P25929; inhibition, % at 3.6 µM; HEK293-CNG Y1 cells, membrane potential fluorescence; NPY at EC95, then isoproterenol; 1% of 200,000 active;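 active means inhibition above the campaign mean inhibition of all tested compounds plus 3 SD, cut at about 20% in these data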
Target sequence (P25929 whole entry, looked up): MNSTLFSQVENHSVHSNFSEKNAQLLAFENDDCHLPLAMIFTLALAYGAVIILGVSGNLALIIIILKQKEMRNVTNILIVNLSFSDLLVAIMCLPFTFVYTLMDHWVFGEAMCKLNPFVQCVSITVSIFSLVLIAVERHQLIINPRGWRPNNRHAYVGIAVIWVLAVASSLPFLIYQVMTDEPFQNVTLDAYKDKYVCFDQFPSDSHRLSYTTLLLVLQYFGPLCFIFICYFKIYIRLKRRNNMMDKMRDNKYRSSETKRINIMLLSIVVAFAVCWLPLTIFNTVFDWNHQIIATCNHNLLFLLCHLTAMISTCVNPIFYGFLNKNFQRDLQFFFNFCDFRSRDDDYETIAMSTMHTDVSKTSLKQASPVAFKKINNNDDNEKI
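System: HEK293 cells with Y1 receptor plus CNG channel / Probe or stimulus: NPY 25 nM then isoproterenol 1 µM plus Ro 20-1724 25 µM / Compound: one concentration, 3.6 µM, in 0.4% DMSO / Schedule: compound incubation 1 h at room temperature, readout 45 min post-stimulation / Measured by: membrane potential fluorescence / Read-out: % inhibition of NPY effect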
NPY-Y1 PAM-ag: NPY-Y1 receptor potentiators or agonists, primary screen, cell-based. Neuropeptide Y receptor type 1 (Homo sapiens), P25929. NPY-Y1 expressing cells, potentiator/agonist activation. activation, % at 3.6 µM. 0.37% of 220,000 active. AID 1304, 2008; in the data active means activation above about 33%, passing the limit was not always enough;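 further: cells stimulated with NPY at EC10 then isoproterenol at EC100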
NPY Y2 blocker: NPY-Y2 receptor antagonists, primary screen, cell-based; Neuropeptide Y receptor type 2 (Homo sapiens), P49146; NPY-Y2 expressing cells, antagonist mode; inhibition, % at 2.7 µM; 0.99% of 140,000 active
NPY-Y1 ant conf: NPY-Y1 receptor antagonists, retest of hits, confirmation, HEK293-CNG cells, membrane potential fluorescence, triplicate. shares compounds with NPY-Y1 antag. cAMP; NPY challenge against isoproterenol-raised cAMP. inhibition, % at 3.6 µM. 21% of 1,200 active. AID 1254, 2008; in the data active means inhibition above about 20%
NPY2 antag ctr: NPY-Y2 receptor antagonists, selectivity check, confirmation, counter-screen for NPY-Y1 antagonist project, HEK293-CNG cells, membrane potential fluorescence, triplicate. shares compounds with NPY-Y1 antag. antagonism; cells given NPY, then isoproterenol. inhibition, % at 3.6 µM. 28% of 1,200 active. AID 1255, 2008
Each line names hits and unclear results; the compound was inactive in the other large screens (follow-up assays come after a bar, where shown). Unless noted, no stated cut-off is given here; in the data, active means inhibition above about 17%; inactive means the rest.

Cc1nc2nc(SCC(=O)O)nn2c(C)c1Cc1ccccc1Cl	NPY-Y1 antag 23 (no result: NPY Y2 blocker) | NPY-Y1 ant conf inactive | NPY2 antag ctr inactive
Cn1c(SCC(=O)Nc2cccnc2)nnc1-c1ccccc1F	none (no result: NPY Y2 blocker)
Cc1cc(C(=O)N/N=C2\CC(=O)c3ccccc32)c(C)n1-c1ccccc1	none (no result: NPY Y2 blocker)
CC(C)(C)C(=O)OCc1cn(-c2ccc(Cl)cc2)nn1	none
Clc1ccc(-c2nnc3c4ccccc4nc(N4CCOCC4)n23)cc1Cl	NPY-Y1 antag 20.9 | NPY-Y1 ant conf inactive | NPY2 antag ctr inactive
O=C(Nc1cccc(Cl)c1)OCc1cn(-c2ccc(Cl)cc2)nn1	NPY-Y1 antag 20 | NPY-Y1 ant conf inactive | NPY2 antag ctr inactive
CCOC(=O)c1cnn(-c2nc(-c3ccccc3)cs2)c1C(F)(F)F	NPY-Y1 antag 20.2 | NPY-Y1 ant conf inactive | NPY2 antag ctr inactive
CCOc1ccc(-c2cc(CCCC(=O)Nc3cccc(OC)c3)no2)cc1	NPY-Y1 antag 20.5 | NPY-Y1 ant conf inactive | NPY2 antag ctr 20.7
Cc1c(Cl)ccc2c(C(=O)NCCN3CCCCC3)cc(-c3ccccn3)nc12	NPY-Y1 antag 25 (no result: NPY Y2 blocker) | NPY-Y1 ant conf inactive | NPY2 antag ctr 29
COc1ccc(C)cc1NC(=O)CSc1nnc(COc2ccccc2)n1Cc1ccco1	NPY-Y1 antag 20.8 | NPY-Y1 ant conf inactive | NPY2 antag ctr inactive
Cc1cc(N/N=C2/CCCc3ccccc32)nc2ccccc12	NPY-Y1 antag 29 (no result: NPY Y2 blocker) | NPY-Y1 ant conf 32 | NPY2 antag ctr 29
C=CCn1c(SCc2c(C)noc2C)nc2cc(C(=O)O)ccc2c1=O	none
O=C(CN1CCN(Cc2ccccc2)CC1)N/N=C/c1ccc(Br)s1	none (no result: NPY-Y1 antag, NPY Y2 blocker)
CCc1n[nH]c(=S)n1/N=C/c1c(C)nn(-c2ccccc2)c1Cl	NPY-Y1 antag 45 (no result: NPY Y2 blocker) | NPY-Y1 ant conf 32 | NPY2 antag ctr 53
Cc1ccc(-n2cccn2)c(CN2CCCC(C(=O)c3ccc4c(c3)OCO4)C2)c1 (stereo not given)	NPY-Y1 antag 27.6 (no result: NPY Y2 blocker) | NPY-Y1 ant conf 24.1 | NPY2 antag ctr 28.4
O=C(OCc1cn(-c2ccc(Cl)cc2)nn1)c1ccccc1	NPY-Y1 antag 21 | NPY-Y1 ant conf inactive | NPY2 antag ctr inactive
O=c1oc2ccccc2cc1-c1nc(-c2cccs2)cs1	NPY-Y1 antag 30 | NPY-Y1 ant conf inactive | NPY2 antag ctr inactive
CC(C)n1c(=O)[nH][nH]c1=S	none (no result: NPY-Y1 antag, NPY Y2 blocker)
O=S(=O)(CS(=O)(=O)c1ccc(Cl)cc1)c1ccc(Cl)cc1	none (no result: NPY-Y1 antag, NPY Y2 blocker)
CCn1c(SCc2ccc(C#N)cc2)nnc1-c1cccc(Cl)c1	none
Cc1cc(-c2ccccc2)nc(Oc2cccc(C(F)(F)F)c2)c1S(C)(=O)=O	NPY-Y1 antag 29 | NPY-Y1 ant conf inactive | NPY2 antag ctr inactive
COCCCNCCCCOc1c(Cl)cc(C)cc1Br	NPY-Y1 antag 30.8 | NPY-Y1 ant conf inactive | NPY2 antag ctr inactive
C/C(=N\Nc1nc2ccccc2[nH]1)c1ccc2c(c1)OCCO2	none (no result: NPY Y2 blocker)
CCOC(=O)C1(CC2CCCCO2)CCN(Cc2cc(F)ccc2-n2cccn2)CC1 (stereo not given)	NPY-Y1 antag 25 (no result: NPY Y2 blocker) | NPY-Y1 ant conf inactive | NPY2 antag ctr inactive
CCCc1ccc(-c2cc(NC(=O)CSc3nnc(N)s3)n(-c3ccccc3)n2)cc1	none
C/C(=N\Nc1nc2ccccc2[nH]1)c1cc2ccccc2o1	NPY-Y1 antag 33 | NPY-Y1 ant conf inactive | NPY2 antag ctr 17
Cc1cc(C(=O)c2ccc(Cl)cc2)c(NC(=O)CCl)s1	none
COc1ccc(-c2[nH]nc3c2C(c2ccoc2)C(C#N)=C(N)O3)cc1 (stereo not given)	none
CN(C)c1ccnc(N(Cc2ccccc2)Cc2ccccc2)c1C#N	NPY-Y1 antag 39 | NPY-Y1 ant conf 48 | NPY2 antag ctr 83
O=C(O)c1ccccc1N(Cc1ccccc1)C(=O)CO/N=C/c1ccccc1	NPY-Y1 antag 22.0 | NPY-Y1 ant conf inactive | NPY2 antag ctr inactive
CC(=O)Nc1ccc(NC(=O)COC(=O)C2(c3ccc(Cl)cc3)CCCC2)cc1	none
COc1ccc(C(=O)CSc2ccc(-c3ccc(C)cc3)nn2)cc1	NPY-Y1 antag 25.4 | NPY-Y1 ant conf inactive | NPY2 antag ctr inactive
c1ccc(-c2ccccc2OCCCCN2CCCCCC2)cc1	NPY-Y1 antag 24 (no result: NPY Y2 blocker) | NPY-Y1 ant conf inactive | NPY2 antag ctr inactive
Cc1c(CNC(=O)C2CC2)c(-n2cccc2)n(Cc2ccccc2)c1C	none (no result: NPY Y2 blocker)
O=C(Nc1ccc(F)cc1)C1C(c2ccccc2)C1(Cl)Cl (stereo not given)	none
Cc1nc(-c2cccc(NS(=O)(=O)c3ccc4ccccc4c3)c2)cs1	NPY-Y1 antag 32.2 | NPY-Y1 ant conf inactive | NPY2 antag ctr inactive
c1ccc(-c2nc3cnccn3c2Nc2ccc3c(c2)OCCO3)cc1	NPY-Y1 antag 37 | NPY-Y1 ant conf inactive | NPY2 antag ctr inactive
c1ccc(-c2nc(Sc3ncnc4c3cnn4-c3ccccc3)n[nH]2)cc1	NPY-Y1 antag 25.8 | NPY-Y1 ant conf inactive | NPY2 antag ctr inactive
COc1cccc(NC(=O)c2ccccc2-c2nc(-c3ccc(F)cc3)no2)c1	NPY-Y1 antag 22 | NPY-Y1 ant conf inactive | NPY2 antag ctr inactive
Cc1c(Br)c(C(=O)NNC(=O)c2ccc(C(C)(C)C)cc2)nn1C	none (no result: NPY-Y1 antag, NPY Y2 blocker)
O=C(NCCc1ccccc1)C1CCC(CNS(=O)(=O)c2cccs2)CC1 (stereo not given)	none (no result: NPY Y2 blocker)
CN(C)NC(=S)NC1CCS(=O)(=O)C1 (stereo not given)	none (no result: NPY-Y1 antag, NPY Y2 blocker)
CCOc1ccccc1-c1nc(C(N)=O)c2[nH]c(=O)n(-c3cccc(C)c3)c2n1	NPY-Y1 antag 24 | NPY-Y1 ant conf inactive | NPY2 antag ctr inactive
COc1cccc(CN(C(=O)Cc2c[nH]c3ccccc23)C(C(=O)NC2CCCCC2)c2ccc(C)o2)c1 (stereo not given)	NPY-Y1 antag 23.0 | NPY-Y1 ant conf inactive | NPY2 antag ctr inactive
Cc1ccc(NC(=O)OCc2cn(-c3ccc(Cl)cc3)nn2)cc1	NPY-Y1 antag 29 | NPY-Y1 ant conf inactive | NPY2 antag ctr 18
CC[n+]1c(/C=C(\C)SC)sc2ccccc21	none
O=C(NN=C1CCCCCCCCCCC1)c1ccccc1F	none
O=C(/C(=N\Nc1ccc(Br)cc1)Sc1nnnn1-c1ccccc1)c1ccccc1	none
COc1cccc(NC(=O)c2ccccc2-c2nc(-c3ccccc3)no2)c1	NPY-Y1 antag 26 | NPY-Y1 ant conf inactive | NPY2 antag ctr inactive
Cc1cc2c(=O)n(Cc3ccco3)c(SCC(=O)N3CCCc4ccccc43)nc2s1	NPY-Y1 antag 22 | NPY-Y1 ant conf inactive | NPY2 antag ctr inactive
COc1cccc(N=c2oc3cc(O)ccc3cc2C(=O)NCC2CCCO2)c1 (stereo not given)	none (no result: NPY Y2 blocker)
CCCCC(=O)NC(=S)Nc1cccc(NC(=O)c2ccco2)c1	none
O=C(O)CC(Sc1n[nH]c(=S)s1)C(=O)O (stereo not given)	none (no result: NPY-Y1 antag, NPY Y2 blocker)
CS(=O)(=O)NCc1nnc(SCc2ccccc2C(F)(F)F)o1	none
